Measured values published in ChEMBL document CHEMBL2440113, “Synthesis, radiofluorination, and in vivo evaluation of novel fluorinated and iodinated radiotracers for PET imaging and targeted radionuclide therapy of melanoma” (J Med Chem, 2013).

Key:
[1] = Octanol-water partition coefficient, log D of the compound at pH 7.4; assay type: physicochemical
Outline: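 About 74 kBq radiotracer was shaken in PBS pH 7.4 / octanol (1:1 mL), vortexed 1 min three times at room temperature, then centrifuged (3,000 rpm, 5 min). Both phases were gamma-counted. Three independent experiments in duplicate.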

[2] = Stability of the compound in saline after 6 hrs; assay type: physicochemical; conditions: read-out: Stability
Outline: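 Formulated radiotracer was kept in saline at room temperature; radiochemical purity was checked by analytical radio-HPLC over at least 6 h after preparation.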

[3] = Ratio of drug level in tumor to blood in C57BL/6J mouse harboring mouse B16-Bl6 cells at 9 to 12 MBq, iv after 3 hrs by PET analysis; assay type: ADME, organism-based
Outline: (§1)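 Ex vivo biodistribution. C57BL/6J mice bearing subcutaneous B16Bl6 tumours (3x10⁵ cells, shoulder), day 10 or 14, received [18F]tracer iv (9-12 MBq). They were killed by CO₂ at 1, 2 or 3 h. Tumours and organs were excised, weighed and gamma-counted. Results are decay-corrected % ID/g; ratios are tumour over tissue. n=3-6 per group; mean ± SD.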

[4] = system: Brain; test: Biodistribution in brain of C57BL/6J mouse harboring mouse B16-Bl6 cells at 9 to 12 MBq, iv after 3 hrs by PET analysis; assay type: ADME, organism-based; conditions: in vivo
Outline: (§2)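 Ex vivo dissection in B16Bl6-bearing C57BL/6J mice (3x10⁵ cells s.c. right shoulder), done at day 10 or 14 after implantation. The ¹⁸F tracer was given i.v. at 9-12 MBq. Mice were killed by CO₂ at 1, 2 or 3 h. Tumor, organs and tissues were excised, weighed and gamma-counted, then decay-corrected and expressed as %ID/g. n=3-6 per group; mean ± SD.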

[5] = system: Pancreas; test: Biodistribution in pancreas of C57BL/6J mouse harboring mouse B16-Bl6 cells at 9 to 12 MBq, iv after 3 hrs by PET analysis; assay type: ADME, organism-based; conditions: in vivo; outline: as §2
[6] = system: Spleen; test: Biodistribution in spleen of C57BL/6J mouse harboring mouse B16-Bl6 cells at 9 to 12 MBq, iv after 3 hrs by PET analysis; assay type: ADME, organism-based; conditions: in vivo; outline: as §2
[7] = system: Mus musculus; test: Biodistribution in eyes of C57BL/6J mouse harboring mouse B16-Bl6 cells at 9 to 12 MBq, iv after 3 hrs by PET analysis; assay type: ADME, organism-based, Eye; conditions: in vivo; outline: as §2
[8] = system: Mus musculus; test: Biodistribution in tumor of C57BL/6J mouse harboring mouse B16-Bl6 cells at 9 to 12 MBq, iv after 3 hrs by PET analysis; assay type: ADME, organism-based, Neoplasm; conditions: in vivo; outline: as §1
[9] = system: Brain; test: Biodistribution in brain of C57BL/6J mouse harboring mouse B16-Bl6 cells at 9 to 12 MBq, iv after 2 hrs by PET analysis; assay type: ADME, organism-based; conditions: in vivo; outline: as §2
[10] = system: Lung; test: Biodistribution in lung of C57BL/6J mouse harboring mouse B16-Bl6 cells at 9 to 12 MBq, iv after 2 hrs by PET analysis; assay type: ADME, organism-based; conditions: in vivo; outline: as §2
[11] = system: Pancreas; test: Biodistribution in pancreas of C57BL/6J mouse harboring mouse B16-Bl6 cells at 9 to 12 MBq, iv after 2 hrs by PET analysis; assay type: ADME, organism-based; conditions: in vivo; outline: as §2
[12] = system: Kidney; test: Biodistribution in kidney of C57BL/6J mouse harboring mouse B16-Bl6 cells at 9 to 12 MBq, iv after 2 hrs by PET analysis; assay type: ADME, organism-based; conditions: in vivo; outline: as §2
[13] = system: Mus musculus; test: Biodistribution in cecum of C57BL/6J mouse harboring mouse B16-Bl6 cells at 9 to 12 MBq, iv after 2 hrs by PET analysis; assay type: ADME, organism-based, Caecum; conditions: in vivo; outline: as §2
[14] = system: Liver; test: Biodistribution in liver of C57BL/6J mouse harboring mouse B16-Bl6 cells at 9 to 12 MBq, iv after 2 hrs by PET analysis; assay type: ADME, organism-based; conditions: in vivo; outline: as §2
[15] = system: Zone of skin; test: Biodistribution in skin of C57BL/6J mouse harboring mouse B16-Bl6 cells at 9 to 12 MBq, iv after 2 hrs by PET analysis; assay type: ADME, organism-based; conditions: in vivo; outline: as §2
[16] = system: Mus musculus; test: Biodistribution in eyes of C57BL/6J mouse harboring mouse B16-Bl6 cells at 9 to 12 MBq, iv after 2 hrs by PET analysis; assay type: ADME, organism-based, Eye; conditions: in vivo; outline: as §2
[17] = system: Nucleic Acid; test: Ratio of drug level in tumor to muscle in C57BL/6J mouse harboring mouse B16-Bl6 cells at 9 to 12 MBq, iv after 1 hr by PET analysis; assay type: ADME, organism-based; conditions: in vivo; outline: as §1
[18] = system: Lung; test: Biodistribution in lung of C57BL/6J mouse harboring mouse B16-Bl6 cells at 9 to 12 MBq, iv after 1 hr by PET analysis; assay type: ADME, organism-based; conditions: in vivo; outline: as §2
[19] = system: Pancreas; test: Biodistribution in pancreas of C57BL/6J mouse harboring mouse B16-Bl6 cells at 9 to 12 MBq, iv after 1 hr by PET analysis; assay type: ADME, organism-based; conditions: in vivo; outline: as §2
[20] = system: Kidney; test: Biodistribution in kidney of C57BL/6J mouse harboring mouse B16-Bl6 cells at 9 to 12 MBq, iv after 1 hr by PET analysis; assay type: ADME, organism-based; conditions: in vivo; outline: as §2
[21] = system: Mus musculus; test: Biodistribution in small intestine of C57BL/6J mouse harboring mouse B16-Bl6 cells at 9 to 12 MBq, iv after 1 hr by PET analysis; assay type: ADME, organism-based; conditions: in vivo; outline: as §2
[22] = system: Stomach; test: Biodistribution in stomach of C57BL/6J mouse harboring mouse B16-Bl6 cells at 9 to 12 MBq, iv after 1 hr by PET analysis; assay type: ADME, organism-based; conditions: in vivo; outline: as §2
[23] = system: Liver; test: Biodistribution in liver of C57BL/6J mouse harboring mouse B16-Bl6 cells at 9 to 12 MBq, iv after 1 hr by PET analysis; assay type: ADME, organism-based; conditions: in vivo; outline: as §2
[24] = system: Blood; test: Biodistribution in blood of C57BL/6J mouse harboring mouse B16-Bl6 cells at 9 to 12 MBq, iv after 1 hr by PET analysis; assay type: ADME, organism-based; conditions: in vivo; outline: as §2
[25] = Ratio of drug level in tumor to bone in C57BL/6J mouse harboring mouse B16-Bl6 cells at 8 to 12 MBq, iv after 1 hr by PET analysis; assay type: ADME, organism-based; conditions: in vivo
Outline: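 Static whole-body PET at 1 h after tail-vein injection of [18F]tracer (9-12 MBq/0.15 mL) in C57BL/6J mice carrying subcutaneous B16Bl6 shoulder tumours (3x10⁵ cells), imaged day 10 or 14. Mice under ketamine/xylazine ip. 25 min acquisition, OSEM reconstruction. ROI % ID/g = counts/g/min ÷ injected dose; ratios = tumour % ID/g ÷ organ % ID/g. n=2-8; mean ± SD.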

[26] = system: Mus musculus; test: Biodistribution in tumor of C57BL/6J mouse harboring mouse B16-Bl6 cells at 9 to 12 MBq, iv after 1 hr by PET analysis; assay type: ADME, organism-based, Neoplasm; conditions: in vivo; outline: as §1
[27] = system: Muscle tissue; test: Biodistribution in muscle of C57BL/6J mouse harboring mouse B16-Bl6 cells at 8 to 12 MBq, iv after 1 hr by PET analysis; assay type: ADME, organism-based; conditions: in vivo
Outline: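 C57BL/6J mice were inoculated s.c. on the right shoulder with 3x10⁵ B16Bl6 cells in PBS under isoflurane, and imaged at day 10 or 14 (tumor volume 431.8 ± 154.3 mm³). The ¹⁸F tracer was given i.v. via tail vein, 8-12 MBq (methods: 9-12 MBq/0.15 mL). Under ketamine/xylazine i.p., a 25-min whole-body static PET scan ran at 1 h. ROI %ID/g = counts/g/min ÷ injected dose. n=2-8; mean ± SD.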

[28] = system: Mus musculus; test: Ratio of drug level in tumor to muscle in C57BL/6J mouse harboring mouse B16-Bl6 cells at 9 to 12 MBq, iv after 3 hrs by PET analysis; conditions: in vivo

**Q.** With `CCN(CCNC(=O)c1cnc2cc(I)ccc2n1)CCOCCOCCOCC[18F]` as the compound, how does the logD [1] read?
**A.** 1.52

**Q.** What about the remaining at 6 h [2] of the same compound?
**A.** > 99%

**Q.** What about the Kp at 3 h [3] of the same compound?
**A.** 14.4

**Q.** And the Drug uptake [4]?
**A.** 1.37 % ID/g

**Q.** And the Drug uptake [5]?
**A.** 1.33 % ID/g

**Q.** What about the Drug uptake [6] of the same compound?
**A.** 1.87 % ID/g

**Q.** What about the Drug uptake [7] of the same compound?
**A.** 17.96 % ID/g

**Q.** And the Drug uptake [8]?
**A.** 11.55 % ID/g

**Q.** And the Drug uptake [9]?
**A.** 1.39 % ID/g

**Q.** And the Drug uptake [10]?
**A.** 1.65 % ID/g

**Q.** What about the Drug uptake [11] of the same compound?
**A.** 1.33 % ID/g

**Q.** And the Drug uptake [12]?
**A.** 2.18 % ID/g

**Q.** What about the Drug uptake [13] of the same compound?
**A.** 8.94 % ID/g

**Q.** And the Drug uptake [14]?
**A.** 1.88 % ID/g

**Q.** And the Drug uptake [15]?
**A.** 1.51 % ID/g

**Q.** What about the Drug uptake [16] of the same compound?
**A.** 18.17 % ID/g

**Q.** What about the Ratio [17] of the same compound?
**A.** 12.12

**Q.** And the Drug uptake [18]?
**A.** 1.86 % ID/g

**Q.** What about the Drug uptake [19] of the same compound?
**A.** 2.09 % ID/g

**Q.** What about the Drug uptake [20] of the same compound?
**A.** 3.46 % ID/g

**Q.** And the Drug uptake [21]?
**A.** 7.58 % ID/g

**Q.** And the Drug uptake [22]?
**A.** 4.41 % ID/g

**Q.** And the Drug uptake [23]?
**A.** 2.56 % ID/g

**Q.** And the Drug uptake [24]?
**A.** 1.42 % ID/g

**Q.** And the Ratio [25]?
**A.** 7.65

**Q.** And the Drug uptake [26]?
**A.** 14.05 % ID/g

**Q.** And the Drug uptake [27]?
**A.** 1.37 % ID/g

**Q.** What about the Ratio [28] of the same compound?
**A.** 14.46

**Q.** Which results are given for `CCN(CCNC(=O)c1cnc2cc(I)ccc2n1)CCOCCOCCOCCOCCOCCOCCOCC[18F]`?
**A.** logD [1]: 0.95; remaining at 6 h [2]: > 99%; Kp at 3 h [3]: 5.27; Drug uptake [4]: 1.72 % ID/g; Drug uptake [5]: 1.81 % ID/g; Drug uptake [6]: 2.35 % ID/g; Drug uptake [7]: 13.43 % ID/g; Drug uptake [8]: 6.76 % ID/g; Drug uptake [9]: 1.03 % ID/g; Drug uptake [10]: 1.72 % ID/g; Drug uptake [11]: 1.56 % ID/g; Drug uptake [12]: 3.52 % ID/g; Drug uptake [13]: 12.1 % ID/g; Drug uptake [14]: 2.31 % ID/g; Drug uptake [15]: 0.94 % ID/g; Drug uptake [16]: 12.1 % ID/g; Ratio [17]: 9.48; Drug uptake [18]: 1.75 % ID/g; Drug uptake [19]: 2.63 % ID/g; Drug uptake [20]: 3.6 % ID/g; Drug uptake [21]: 16.68 % ID/g; Drug uptake [22]: 5.87 % ID/g; Drug uptake [23]: 2.02 % ID/g; Drug uptake [24]: 1.15 % ID/g; Ratio [25]: 2.67; Drug uptake [26]: 9.81 % ID/g; Drug uptake [27]: 1.01 % ID/g; Ratio [28]: 6.64
